{"source": "ChEMBL document CHEMBL4270573", "about": "“Novel nicotinoyl pyrazoline derivates bearing N-methyl indole moiety as antitumor agents: Design, synthesis and evaluation” (Eur J Med Chem, 2018)", "key": {"MCF7": {"tested_on": "MCF7", "assay": "Growth inhibition of human MCF7 cells after 48 hrs by MTT assay", "format": "functional", "settings": "MCF7, 48 h", "in_short": "(§1)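 Proliferation read-out; GI50 taken as the concentration giving 50% reduction of cancer cell proliferation.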"}, "A549": {"tested_on": "A549", "assay": "Growth inhibition of human A549 cells after 48 hrs by MTT assay", "format": "functional", "settings": "A549, 48 h", "in_short": "as §1"}, "HeLa [1]": {"tested_on": "HeLa", "assay": "Cell cycle arrest in human HeLa cells assessed as accumulation at G2/M phase at 0.020 uM after 24 hrs by propidium iodide staining based flow cytometric analysis (reference value: 17.72%)", "format": "functional", "in_short": "(§2)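 HepG2 and HeLa cells were exposed to 0, 0.020, 0.040, 0.060, 0.080 or 0.10 µM for 6, 12 or 24 h. DNA content was stained with propidium iodide and analysed by flow cytometry to give the percentage of cells in G0/G1, S and G2/M phases; sub-G1 cells were also recorded.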"}, "HeLa [2]": {"tested_on": "HeLa", "assay": "Cell cycle arrest in human HeLa cells assessed as accumulation at G2/M phase at 0.080 uM after 24 hrs by propidium iodide staining based flow cytometric analysis (reference value: 17.72%)", "format": "functional", "in_short": "as §2"}, "HepG2 [3]": {"tested_on": "HepG2", "assay": "Cell cycle arrest in human HepG2 cells assessed as accumulation at G0/G1 phase at 0.020 uM after 24 hrs by propidium iodide staining based flow cytometric analysis (reference value: 55.63%)", "format": "functional", "in_short": "as §2"}, "HepG2 [4]": {"tested_on": "HepG2", "assay": "Cell cycle arrest in human HepG2 cells assessed as accumulation at S phase at 0.040 uM after 24 hrs by propidium iodide staining based flow cytometric analysis (reference value: 20.40%)", "format": "functional", "in_short": "as §2"}, "HepG2 [5]": {"tested_on": "HepG2", "assay": "Cell cycle arrest in human HepG2 cells assessed as accumulation at G2/M phase at 0.040 uM after 24 hrs by propidium iodide staining based flow cytometric analysis (reference value: 20.17%)", "format": "functional", "in_short": "as §2"}, "HepG2 [6]": {"tested_on": "HepG2", "assay": "Cell cycle arrest in human HepG2 cells assessed as accumulation at G0/G1 phase at 0.080 uM after 24 hrs by propidium iodide staining based flow cytometric analysis (reference value: 55.63%)", "format": "functional", "in_short": "as §2"}, "HepG2 [7]": {"tested_on": "HepG2", "assay": "Cell cycle arrest in human HepG2 cells assessed as accumulation at S phase at 0.080 uM after 24 hrs by propidium iodide staining based flow cytometric analysis (reference value: 20.40%)", "format": "functional", "in_short": "as §2"}, "HeLa [8]": {"tested_on": "HeLa", "assay": "Induction of apoptosis in human HeLa cells assessed as necrotic cells at 0.040 uM after 24 hrs by Annexin V-FITC/propidium iodide staining based flow cytometric analysis (reference value: 0.242%)", "format": "functional", "in_short": "(§3)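 HepG2 and HeLa cells were exposed to 0, 0.02, 0.040, 0.060, 0.080 and 0.10 µM for 6, 12 and 24 h. Cells were double-stained with Annexin V-FITC/PI and read by flow cytometry. Apoptotic rate was the percentage of FITC-positive cells, counting early plus late apoptotic.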"}, "HeLa [9]": {"tested_on": "HeLa", "assay": "Induction of apoptosis in human HeLa cells assessed as early apoptotic cells at 0.060 uM after 24 hrs by Annexin V-FITC/propidium iodide staining based flow cytometric analysis (reference value: 6.17%)", "format": "functional", "in_short": "as §3"}, "HeLa [10]": {"tested_on": "HeLa", "assay": "Induction of apoptosis in human HeLa cells assessed as viable cells at 0.060 uM after 24 hrs by Annexin V-FITC/propidium iodide staining based flow cytometric analysis (reference value: 88.6%)", "format": "functional", "settings": "read-out: Activity", "in_short": "as §3"}, "HeLa [11]": {"tested_on": "HeLa", "assay": "Induction of apoptosis in human HeLa cells assessed as late apoptotic cells at 0.080 uM after 24 hrs by Annexin V-FITC/propidium iodide staining based flow cytometric analysis (reference value: 4.98%)", "format": "functional", "in_short": "as §3"}, "HeLa [12]": {"tested_on": "HeLa", "assay": "Induction of apoptosis in human HeLa cells assessed as necrotic cells at 0.080 uM after 24 hrs by Annexin V-FITC/propidium iodide staining based flow cytometric analysis (reference value: 0.242%)", "format": "functional", "in_short": "as §3"}, "HepG2 [13]": {"tested_on": "HepG2", "assay": "Induction of apoptosis in human HepG2 cells assessed as late apoptotic cells at 0.020 uM after 24 hrs by Annexin V-FITC/propidium iodide staining based flow cytometric analysis (reference value: 2.93%)", "format": "functional", "in_short": "as §3"}, "HepG2 [14]": {"tested_on": "HepG2", "assay": "Induction of apoptosis in human HepG2 cells assessed as viable cells at 0.060 uM after 24 hrs by Annexin V-FITC/propidium iodide staining based flow cytometric analysis (reference value: 94.5%)", "format": "functional", "settings": "HepG2, 24 h, read-out: Activity", "in_short": "as §3"}, "HepG2 [15]": {"tested_on": "HepG2", "assay": "Induction of apoptosis in human HepG2 cells assessed as early apoptotic cells at 0.10 uM after 24 hrs by Annexin V-FITC/propidium iodide staining based flow cytometric analysis (reference value: 2.31%)", "format": "functional", "in_short": "as §3"}, "HepG2 [16]": {"tested_on": "HepG2", "assay": "Induction of apoptosis in human HepG2 cells assessed as late apoptotic cells at 0.10 uM after 24 hrs by Annexin V-FITC/propidium iodide staining based flow cytometric analysis (reference value: 2.93%)", "format": "functional", "in_short": "as §3"}, "Bos taurus": {"organism": "Bos taurus", "assay": "Inhibition of colchicine binding to calf brain tubulin preincubated for 1 hr followed by colchicine addition measured after 1 hr by UPLC-MS/MS analysis"}, "HeLa [17]": {"tested_on": "HeLa", "assay": "Cell cycle arrest in human HeLa cells assessed as accumulation at G2/M phase at 0.080 uM after 12 hrs by propidium iodide staining based flow cytometric analysis relative to control", "format": "functional", "in_short": "as §2"}, "[18]": {"assay": "Selectivity index, ratio of CC50 for HEK293T cells to GI50 for human HepG2 cells", "format": "toxicity", "settings": "HEK293T cells and HepG2 cells, read-out: Selectivity Index", "in_short": "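Ratio CC50/GI50: CC50 is the concentration reducing non-tumour 293T cell proliferation by 50%; GI50 is the concentration reducing cancer cell proliferation by 50%.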"}, "Tubulin (Homo sapiens)": {"biological_target": "Tubulin (Homo sapiens) (UniProt P68371+Q9H4B7+P0DPH7+P68366+Q13509+Q71U36+P04350+Q3ZCM7+P07437+P68363+Q9BQE3+Q6PEY2+Q13885+Q9BVA1+Q9BUF5)", "assay": "Inhibition of tubulin polymerization in human HepG2 cells assessed as abnormal mitotic spindle formation at 0.04 to 0.1 uM after 12 hrs by DAPI staining based immunofluorescence confocal laser scanning microscopic analysis", "format": "cell-based"}, "HeLa [19]": {"tested_on": "HeLa", "assay": "Antitumor activity against human HeLa cells xenografted in nude mouse assessed as relative tumor growth inhibition at 10 mg/kg, ip after 14 days (reference value: 59.92%)", "format": "functional", "settings": "336 h, read-out: TGI"}, "HeLa [20]": {"tested_on": "HeLa", "assay": "Antitumor activity against human HeLa cells xenografted in nude mouse assessed as relative tumor growth inhibition at 20 mg/kg, ip after 14 days (reference value: 59.92%)", "format": "functional", "settings": "336 h, read-out: TGI"}, "Mus musculus [21]": {"tested_on": "Mus musculus", "assay": "Toxicity in nude mouse xenografted with human HeLa cells assessed as cellular inflammatory infiltration in spleen at 10 to 20 mg/kg, ip after 14 days by hematoxylin and eosin staining based microscopic analysis", "format": "organism-based", "settings": "in vivo, 336 h"}, "Mus musculus [22]": {"tested_on": "Mus musculus", "assay": "Hepatotoxicity in nude mouse xenografted with human HeLa cells assessed as necrosis in liver at 10 to 20 mg/kg, ip after 14 days by hematoxylin and eosin staining based microscopic analysis", "format": "toxicity, organism-based", "settings": "in vivo, 336 h", "in_short": "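HeLa xenograft nude mice with tumours near 100 mm³, randomised to four groups of 28 mice in total. Dosing was intraperitoneal: vehicle, CA-4 10 mg/kg, or test compound at 10 or 20 mg/kg, continued for 14 days. Heart, liver, kidney and spleen were then H&E-stained and examined for inflammatory infiltration, edema, necrosis and cell morphology.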"}, "Mus musculus [23]": {"tested_on": "Mus musculus", "assay": "Toxicity in nude mouse xenografted with human HeLa cells assessed as necrosis in spleen at 10 to 20 mg/kg, ip after 14 days by hematoxylin and eosin staining based microscopic analysis", "format": "organism-based", "settings": "in vivo, 336 h"}}, "note": "Activity calls are given as the source filed them. The calls are words filed in the database; no cut-off is given here."}
{"smiles": "COc1cccc(C2=NN(C(=O)c3ccc(C)nc3)C(c3cn(C)c4ccc(OC)cc34)C2)c1", "note": "(configuration not stated)", "values": [{"measurement": "GI50", "setting": "MCF7", "result": 0.09, "unit": "µM"}, {"measurement": "GI50", "setting": "A549", "result": 0.59, "unit": "µM"}, {"measurement": "Activity", "setting": "HeLa [1]", "result": 21.23, "unit": "%"}, {"measurement": "Activity", "setting": "HeLa [2]", "result": 71.2, "unit": "%"}, {"measurement": "Activity", "setting": "HepG2 [3]", "result": 41.26, "unit": "%"}, {"measurement": "Activity", "setting": "HepG2 [4]", "result": 21.59, "unit": "%"}, {"measurement": "Activity", "setting": "HepG2 [5]", "result": 30.26, "unit": "%"}, {"measurement": "Activity", "setting": "HepG2 [6]", "result": 7.81, "unit": "%"}, {"measurement": "Activity", "setting": "HepG2 [7]", "result": 28.38, "unit": "%"}, {"measurement": "Activity", "setting": "HeLa [8]", "result": 0.512, "unit": "%"}, {"measurement": "Activity", "setting": "HeLa [9]", "result": 26.1, "unit": "%"}, {"measurement": "viability at 0.06 µM", "setting": "HeLa [10]", "result": 66.9, "unit": "%"}, {"measurement": "Activity", "setting": "HeLa [11]", "result": 7.03, "unit": "%"}, {"measurement": "Activity", "setting": "HeLa [12]", "result": 1.02, "unit": "%"}, {"measurement": "Activity", "setting": "HepG2 [13]", "result": 3.18, "unit": "%"}, {"measurement": "viability at 0.06 µM", "setting": "HepG2 [14]", "result": 85.7, "unit": "%"}, {"measurement": "Activity", "setting": "HepG2 [15]", "result": 18.5, "unit": "%"}, {"measurement": "Activity", "setting": "HepG2 [16]", "result": 8.33, "unit": "%"}, {"measurement": "inhibition", "setting": "Bos taurus", "result": "Active"}, {"measurement": "Activity", "setting": "HeLa [17]", "result": 66.08, "unit": "%"}, {"measurement": "selectivity ratio", "setting": "[18]", "result": "3 to 10"}, {"measurement": "inhibition", "setting": "Tubulin (Homo sapiens)", "result": "Active"}, {"measurement": "inhibition in vivo at 10 mg/kg", "setting": "HeLa [19]", "result": 47.1, "unit": "%"}, {"measurement": "inhibition in vivo at 20 mg/kg", "setting": "HeLa [20]", "result": 61.5, "unit": "%"}, {"measurement": "Activity", "setting": "Mus musculus [21]", "result": "Non-Toxic"}, {"measurement": "Activity", "setting": "Mus musculus [22]", "result": "Non-Toxic"}, {"measurement": "Activity", "setting": "Mus musculus [23]", "result": "Non-Toxic"}]}
